Results on one compound are retold here after PubChem BioAssay AID652203 (Vanderbilt Specialized Chemistry Center, 2013).

Structures are written as SMILES. The source made the active and inactive calls. The rule behind the calls is not given here.

For this experiment, the target named is Metabotropic glutamate receptor 7 (Rattus norvegicus) (UniProt P35400). In words: mGlu7 modulation of L-AP4 calcium response, selectivity assay for mGlu5 silent allosteric modulator project, cell-based, rat, TRex293, Galpha15, Fluo4 calcium (AID 652203). Conditions: rmGlu7+Galpha15 TRex293, L-AP4 calcium Fluo4 fold shift; at 10 µM. The gist of the method:
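Material: Rat mGlu7 co-expressed with Galpha15 in TRex293 cells | Buffer or medium: Probenecid-containing assay buffer at pH 7.4 | Times: Compound added at 20 s, L-AP4 added at 80 s | Reagent: L-AP4, 3.9 µM–1 mM, 9 concentrations | Technique: Fluo4 fluorescence measuring intracellular calcium | Compound dosing: Single test-compound dose of 10 µM, 1% DMSO final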

Metabotropic glutamate receptor 7 (Rattus norvegicus), sequence (P35400 whole entry, looked up): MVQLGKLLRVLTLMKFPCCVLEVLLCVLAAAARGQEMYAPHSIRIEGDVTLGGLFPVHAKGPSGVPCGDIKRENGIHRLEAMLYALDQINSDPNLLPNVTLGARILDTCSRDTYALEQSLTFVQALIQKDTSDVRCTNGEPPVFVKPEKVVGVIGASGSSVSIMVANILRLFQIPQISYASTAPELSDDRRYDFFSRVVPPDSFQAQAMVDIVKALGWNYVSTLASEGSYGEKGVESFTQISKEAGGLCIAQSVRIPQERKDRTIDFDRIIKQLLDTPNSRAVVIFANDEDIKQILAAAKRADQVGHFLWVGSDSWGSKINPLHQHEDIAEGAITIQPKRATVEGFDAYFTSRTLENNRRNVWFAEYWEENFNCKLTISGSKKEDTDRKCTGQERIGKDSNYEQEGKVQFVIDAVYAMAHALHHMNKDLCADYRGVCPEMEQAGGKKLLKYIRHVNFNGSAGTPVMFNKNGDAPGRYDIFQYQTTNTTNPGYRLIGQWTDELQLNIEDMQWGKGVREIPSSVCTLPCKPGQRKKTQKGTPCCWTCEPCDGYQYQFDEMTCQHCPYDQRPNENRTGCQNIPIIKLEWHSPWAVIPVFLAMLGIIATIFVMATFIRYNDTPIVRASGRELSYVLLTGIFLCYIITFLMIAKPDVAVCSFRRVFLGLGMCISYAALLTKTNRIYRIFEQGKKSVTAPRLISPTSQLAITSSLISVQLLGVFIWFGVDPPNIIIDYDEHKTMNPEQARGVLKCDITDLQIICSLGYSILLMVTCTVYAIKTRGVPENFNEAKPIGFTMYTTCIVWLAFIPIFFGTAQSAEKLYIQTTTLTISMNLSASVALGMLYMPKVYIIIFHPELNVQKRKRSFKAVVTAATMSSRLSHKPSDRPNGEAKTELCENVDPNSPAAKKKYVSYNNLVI

As to `O=C(c1ccc(C#Cc2cccc(F)c2)cn1)N1CC2CC2C1` (stereo unspecified), the fold shift of L-AP4 EC50 is 0.696 (inactive).
